ChEMBL document CHEMBL3112459, “Synthesis and assay of retro-α4β1 integrin-targeting motifs” (Eur J Med Chem, 2014)
Numbered stars: 1 amine (or outer) side, 2 acyl side, 3 side chain; on linkers, the order of the positions; unused ones are H or OH. Square brackets hold non-standard residues; d marks the D form. Peptide text beside a SMILES is read from it. * marks the point of attachment. X1 = O=C(Cc1ccc(N[*:1])cc1)[*:2]; NH(2-Me-phenyl) = Cc1ccccc1N*; CO = O=C([*:1])[*:2]

Key:
[1] = system: SK-MEL-24; test: Cytotoxicity against human SK-MEL-24 cells by trypan blue exclusion assay; format: cell-based
[2] = (§1) Drug degradation in 100% mouse serum after 120 mins; format: ADME, cell-free; details: read-out: Drug degradation
Outline: (§2)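 Peptides were dissolved in Tris buffer pH 7.4, and aliquots of a 10 mM stock were added to mouse serum (10 µL into 190 µL). Incubation was at 37 °C for 120 min. Withdrawn aliquots were quenched with glacial acetonitrile to precipitate proteins and analysed by RP-HPLC and ESI-MS. Runs were in triplicate and repeated three times.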

[3] = system: Jurkat; test: Cytotoxicity against human Jurkat cells by trypan blue exclusion assay; format: cell-based
[4] = biological target: Integrin alpha-V/beta-3 (Homo sapiens, UniProt P05106+P06756); test: Inhibition of human alphavbeta3 integrin expressed in human SK-MEL-24 cells assessed as inhibition of cell adhesion to vitronectin; format: cell-based
Sequence of Integrin alpha-V/beta-3 (P05106 27-788 limits assumed): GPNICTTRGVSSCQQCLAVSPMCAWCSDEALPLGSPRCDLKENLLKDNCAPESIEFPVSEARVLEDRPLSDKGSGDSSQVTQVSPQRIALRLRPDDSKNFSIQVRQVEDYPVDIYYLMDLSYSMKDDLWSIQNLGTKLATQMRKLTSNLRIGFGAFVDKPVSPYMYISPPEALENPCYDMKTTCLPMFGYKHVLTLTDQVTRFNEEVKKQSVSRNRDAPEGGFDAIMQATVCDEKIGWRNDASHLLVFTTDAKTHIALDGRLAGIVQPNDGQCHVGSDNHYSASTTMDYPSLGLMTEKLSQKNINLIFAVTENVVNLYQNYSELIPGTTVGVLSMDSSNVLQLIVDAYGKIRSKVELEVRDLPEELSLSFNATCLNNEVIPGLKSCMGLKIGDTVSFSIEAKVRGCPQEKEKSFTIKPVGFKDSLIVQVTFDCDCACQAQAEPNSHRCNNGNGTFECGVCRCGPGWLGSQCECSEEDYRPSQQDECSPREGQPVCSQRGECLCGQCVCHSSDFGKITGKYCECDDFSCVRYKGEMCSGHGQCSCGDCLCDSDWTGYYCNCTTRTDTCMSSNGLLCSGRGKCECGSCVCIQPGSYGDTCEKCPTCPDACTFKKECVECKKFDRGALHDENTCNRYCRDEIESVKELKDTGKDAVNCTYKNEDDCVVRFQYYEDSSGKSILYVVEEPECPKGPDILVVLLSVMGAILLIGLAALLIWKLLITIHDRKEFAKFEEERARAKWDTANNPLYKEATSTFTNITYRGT
Sequence of Integrin alpha-V/beta-3 (P06756 31-889 limits assumed): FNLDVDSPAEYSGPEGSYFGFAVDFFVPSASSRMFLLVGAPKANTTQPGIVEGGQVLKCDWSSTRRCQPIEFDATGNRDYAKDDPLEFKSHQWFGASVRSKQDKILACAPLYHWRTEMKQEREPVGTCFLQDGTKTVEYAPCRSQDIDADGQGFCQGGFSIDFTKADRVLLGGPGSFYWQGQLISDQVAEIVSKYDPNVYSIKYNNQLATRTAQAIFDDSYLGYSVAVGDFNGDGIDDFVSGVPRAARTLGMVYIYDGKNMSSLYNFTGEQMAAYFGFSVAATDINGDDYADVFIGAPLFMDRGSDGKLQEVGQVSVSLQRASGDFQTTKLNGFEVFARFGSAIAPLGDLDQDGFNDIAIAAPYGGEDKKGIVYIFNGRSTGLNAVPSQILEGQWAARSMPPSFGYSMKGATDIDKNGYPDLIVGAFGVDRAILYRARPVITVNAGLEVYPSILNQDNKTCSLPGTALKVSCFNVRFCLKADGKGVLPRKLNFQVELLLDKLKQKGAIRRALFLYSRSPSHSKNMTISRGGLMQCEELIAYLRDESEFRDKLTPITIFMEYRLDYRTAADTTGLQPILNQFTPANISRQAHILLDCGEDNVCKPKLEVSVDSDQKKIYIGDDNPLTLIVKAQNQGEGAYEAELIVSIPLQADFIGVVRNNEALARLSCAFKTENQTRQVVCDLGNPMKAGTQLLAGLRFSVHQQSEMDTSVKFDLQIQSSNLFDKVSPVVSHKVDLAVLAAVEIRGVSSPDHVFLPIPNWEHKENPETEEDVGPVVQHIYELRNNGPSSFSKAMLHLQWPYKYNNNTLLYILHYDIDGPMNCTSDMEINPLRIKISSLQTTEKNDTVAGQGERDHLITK
Sequence of Integrin alpha-V/beta-3 (P06756 891-1048 limits assumed): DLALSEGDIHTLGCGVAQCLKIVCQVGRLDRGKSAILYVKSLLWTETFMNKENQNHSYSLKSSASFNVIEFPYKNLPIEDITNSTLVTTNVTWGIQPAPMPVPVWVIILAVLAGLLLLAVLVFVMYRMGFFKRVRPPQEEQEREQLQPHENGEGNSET

[5] = biological target: T1, Integrin alpha-4/beta-1 (Homo sapiens, UniProt P05556+P13612); test: Inhibition of human alpha4beta1 integrin expressed in human Jurkat cells assessed as inhibition of cell adhesion to VCAM-1; format: cell-based
T1 sequence (P05556 whole entry): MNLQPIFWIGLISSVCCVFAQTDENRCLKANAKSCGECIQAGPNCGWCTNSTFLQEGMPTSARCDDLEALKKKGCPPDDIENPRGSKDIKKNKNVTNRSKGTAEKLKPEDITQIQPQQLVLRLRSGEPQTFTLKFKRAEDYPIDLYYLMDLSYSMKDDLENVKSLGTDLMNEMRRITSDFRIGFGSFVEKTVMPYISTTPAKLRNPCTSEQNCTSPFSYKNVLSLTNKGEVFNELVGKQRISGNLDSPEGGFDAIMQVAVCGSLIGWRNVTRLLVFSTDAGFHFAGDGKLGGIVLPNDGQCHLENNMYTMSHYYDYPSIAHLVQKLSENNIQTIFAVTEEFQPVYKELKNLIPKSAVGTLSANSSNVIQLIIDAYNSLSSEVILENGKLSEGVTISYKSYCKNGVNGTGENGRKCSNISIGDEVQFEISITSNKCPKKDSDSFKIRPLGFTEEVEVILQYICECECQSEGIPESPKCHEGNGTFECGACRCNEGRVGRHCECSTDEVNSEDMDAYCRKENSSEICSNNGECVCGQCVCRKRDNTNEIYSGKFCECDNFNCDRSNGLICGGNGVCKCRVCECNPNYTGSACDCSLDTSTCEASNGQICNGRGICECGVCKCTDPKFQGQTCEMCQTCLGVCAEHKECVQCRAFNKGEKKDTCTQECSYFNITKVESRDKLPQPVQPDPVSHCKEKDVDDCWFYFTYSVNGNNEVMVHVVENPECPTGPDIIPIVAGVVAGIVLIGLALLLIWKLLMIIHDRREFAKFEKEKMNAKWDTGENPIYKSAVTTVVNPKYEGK
T1 sequence (P13612 whole entry): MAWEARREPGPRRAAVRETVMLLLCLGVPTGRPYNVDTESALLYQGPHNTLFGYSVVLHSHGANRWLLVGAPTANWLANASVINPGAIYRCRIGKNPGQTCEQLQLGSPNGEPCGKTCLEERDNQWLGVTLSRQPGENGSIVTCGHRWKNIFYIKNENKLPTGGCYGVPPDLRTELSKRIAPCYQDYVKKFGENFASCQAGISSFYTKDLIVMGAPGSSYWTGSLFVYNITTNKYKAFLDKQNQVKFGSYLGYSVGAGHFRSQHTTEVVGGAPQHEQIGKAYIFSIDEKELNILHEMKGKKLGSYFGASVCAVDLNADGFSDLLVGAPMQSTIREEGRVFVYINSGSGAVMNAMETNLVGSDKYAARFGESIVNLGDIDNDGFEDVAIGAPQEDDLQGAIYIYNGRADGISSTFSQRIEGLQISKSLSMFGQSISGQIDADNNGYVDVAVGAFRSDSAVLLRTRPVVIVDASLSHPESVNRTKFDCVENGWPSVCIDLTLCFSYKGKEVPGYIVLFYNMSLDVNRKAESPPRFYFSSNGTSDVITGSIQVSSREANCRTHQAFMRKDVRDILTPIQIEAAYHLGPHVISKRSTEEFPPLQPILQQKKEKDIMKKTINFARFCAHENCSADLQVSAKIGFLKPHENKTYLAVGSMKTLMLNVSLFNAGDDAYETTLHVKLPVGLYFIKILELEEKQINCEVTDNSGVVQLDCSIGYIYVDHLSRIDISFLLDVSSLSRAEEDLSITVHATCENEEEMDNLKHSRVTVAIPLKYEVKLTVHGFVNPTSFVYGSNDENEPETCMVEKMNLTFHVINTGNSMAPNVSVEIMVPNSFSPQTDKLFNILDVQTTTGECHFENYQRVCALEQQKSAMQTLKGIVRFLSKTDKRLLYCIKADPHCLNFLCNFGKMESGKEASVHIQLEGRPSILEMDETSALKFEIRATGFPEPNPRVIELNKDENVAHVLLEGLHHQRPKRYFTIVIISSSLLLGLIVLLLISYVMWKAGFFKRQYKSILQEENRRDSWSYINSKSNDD
Outline: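 Jurkat cells (5 × 10⁵ per well) adhered to wells coated overnight at 4 °C with human recombinant VCAM-1. Wells were blocked with 1% BSA/HBSS for 30 min at 37 °C. Data are mean ± S.E.M.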

[6] = biological target: T1, Integrin alpha-4/beta-1; test: Displacement of [125I]-FN from human alpha4beta1 integrin expressed in human Jurkat cells by scintillation proximity assay; format: cell-based
Outline: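 Jurkat cells stably expressing human α4 integrin were the integrin source. The α4 integrin–anti-α4 antibody complex was captured on anti-rabbit IgG-coated scintillant microspheres. Soluble ¹²⁵I-human FN (~440 kDa) was the radioligand, incubated overnight, with counts read as cpm. IC50 values came from competition curves and were converted to Ki by Cheng–Prusoff. Data are mean ± S.E.M.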

[7] = system: Serum; test: as §1; format: ADME, cell-free; details: 2 h; outline: as §2

Row | SMILES | Activity [1] | metabolised at 2 h [2] [%] | Activity [3] | IC50 [4] [nM] | IC50 [5] [nM] | inhibition [5] | IC50 [6] [nM] | Ki [6] [nM] | inhibition [6] | Stability [7]
1 | Cc1ccccc1NC(=O)Nc1ccc(CNC(=O)[C@H]2CCN(C(=O)[C@H](CC(=O)O)NC(=O)Cc3ccccc3)C2)cc1 | Non-toxic | 10 | Non-toxic | > 100000 | 80 | Dose-dependent effect | 100 | 60 | Dose-dependent effect | 
2 | Cc1ccccc1NC(=O)Nc1ccc(CNC(=O)[C@H]2CCN(C(=O)[C@H](CC(=O)O)NC(=O)c3c(Cl)cccc3Cl)C2)cc1 |  |  |  |  | > 100000 |  | 3900 | 2400 | Dose-dependent effect | 
3 | Cc1ccccc1NC(=O)Nc1ccc(CC(=O)N2CC[C@H](C(=O)N[C@@H](CC(=O)O)C(=O)OCc3ccccc3)C2)cc1 |  |  |  |  | > 100000 |  | > 100000 | > 100000 |  | 
4 | Cc1ccccc1NC(=O)Nc1ccc(CC(=O)N[C@@H](CC(C)C)C(=O)N[C@@H](CC(=O)O)C(=O)N[C@H](C(=O)N2CCC[C@H]2C(=O)O)C(C)C)cc1 ({NH(2-Me-phenyl)-CO}-[X1]LDVP-OH) |  |  |  |  |  | Dose-dependent effect |  |  | Dose-dependent effect | Unstable
5 | Cc1ccccc1NC(=O)Nc1ccc(CNC(=O)[C@H]2CCN(C(=O)C[C@H](NC(=O)c3c(Cl)cccc3Cl)C(=O)O)C2)cc1 |  |  |  |  | > 100000 |  | > 100000 | > 100000 |  | 
6 | Cc1ccccc1NC(=O)Nc1ccc(CNC(=O)[C@H]2CCN(C(=O)C[C@H](NC(=O)Cc3ccccc3)C(=O)O)C2)cc1 | Non-toxic | < 5 | Non-toxic | > 100000 | 93 | Dose-dependent effect | 290 | 180 | Dose-dependent effect | 
